Experimental findings from ChEMBL document CHEMBL4024762, “Discovery of N-(3-Carbamoyl-5,5,7,7-tetramethyl-5,7-dihydro-4H-thieno[2,3-c]pyran-2-yl)-lH-pyrazole-5-carboxamide (GLPG1837), a Novel Potentiator Which Can Open Class III Mutant Cystic Fibrosis Transmembrane Conductance Regulator (CFTR) Channels to a High Extent” (J Med Chem, 2018) are described below.

Usually pEC50 stands for −log10 of the EC50, conventionally taken in molar units.

Molecules are shown by their SMILES. pEC50: −log10 of the molar value. A value given as a limit tells only on which side of the number the result lay.

Data set [1] deals with Cystic fibrosis transmembrane conductance regulator (Homo sapiens, UniProt P13569, F508DEL). Description: (§1) Potentiation of CFTR F508del mutant (unknown origin) expressed in human CFBE41o cells incubated for 10 mins in presence of forskolin measured for 7 secs by YFP halide assay. Type of data set: cell-based. In short, it runs like this: (§2)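 CFBE41o- cells (CF bronchial line) transduced by adenovirus with F508del CFTR and YFP (H148Q/I152L/F47L). Cells held 24 h at 27°C, then treated 10 min at room temperature with 10 µM forskolin plus potentiator. YFP fluorescence read for 7 s across addition of NaI buffer (137 mM NaI). Activity = 1-(F/F0).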
Chain of Cystic fibrosis transmembrane conductance regulator (Homo sapiens, UniProt P13569, F508DEL) (P13569 as listed by the source): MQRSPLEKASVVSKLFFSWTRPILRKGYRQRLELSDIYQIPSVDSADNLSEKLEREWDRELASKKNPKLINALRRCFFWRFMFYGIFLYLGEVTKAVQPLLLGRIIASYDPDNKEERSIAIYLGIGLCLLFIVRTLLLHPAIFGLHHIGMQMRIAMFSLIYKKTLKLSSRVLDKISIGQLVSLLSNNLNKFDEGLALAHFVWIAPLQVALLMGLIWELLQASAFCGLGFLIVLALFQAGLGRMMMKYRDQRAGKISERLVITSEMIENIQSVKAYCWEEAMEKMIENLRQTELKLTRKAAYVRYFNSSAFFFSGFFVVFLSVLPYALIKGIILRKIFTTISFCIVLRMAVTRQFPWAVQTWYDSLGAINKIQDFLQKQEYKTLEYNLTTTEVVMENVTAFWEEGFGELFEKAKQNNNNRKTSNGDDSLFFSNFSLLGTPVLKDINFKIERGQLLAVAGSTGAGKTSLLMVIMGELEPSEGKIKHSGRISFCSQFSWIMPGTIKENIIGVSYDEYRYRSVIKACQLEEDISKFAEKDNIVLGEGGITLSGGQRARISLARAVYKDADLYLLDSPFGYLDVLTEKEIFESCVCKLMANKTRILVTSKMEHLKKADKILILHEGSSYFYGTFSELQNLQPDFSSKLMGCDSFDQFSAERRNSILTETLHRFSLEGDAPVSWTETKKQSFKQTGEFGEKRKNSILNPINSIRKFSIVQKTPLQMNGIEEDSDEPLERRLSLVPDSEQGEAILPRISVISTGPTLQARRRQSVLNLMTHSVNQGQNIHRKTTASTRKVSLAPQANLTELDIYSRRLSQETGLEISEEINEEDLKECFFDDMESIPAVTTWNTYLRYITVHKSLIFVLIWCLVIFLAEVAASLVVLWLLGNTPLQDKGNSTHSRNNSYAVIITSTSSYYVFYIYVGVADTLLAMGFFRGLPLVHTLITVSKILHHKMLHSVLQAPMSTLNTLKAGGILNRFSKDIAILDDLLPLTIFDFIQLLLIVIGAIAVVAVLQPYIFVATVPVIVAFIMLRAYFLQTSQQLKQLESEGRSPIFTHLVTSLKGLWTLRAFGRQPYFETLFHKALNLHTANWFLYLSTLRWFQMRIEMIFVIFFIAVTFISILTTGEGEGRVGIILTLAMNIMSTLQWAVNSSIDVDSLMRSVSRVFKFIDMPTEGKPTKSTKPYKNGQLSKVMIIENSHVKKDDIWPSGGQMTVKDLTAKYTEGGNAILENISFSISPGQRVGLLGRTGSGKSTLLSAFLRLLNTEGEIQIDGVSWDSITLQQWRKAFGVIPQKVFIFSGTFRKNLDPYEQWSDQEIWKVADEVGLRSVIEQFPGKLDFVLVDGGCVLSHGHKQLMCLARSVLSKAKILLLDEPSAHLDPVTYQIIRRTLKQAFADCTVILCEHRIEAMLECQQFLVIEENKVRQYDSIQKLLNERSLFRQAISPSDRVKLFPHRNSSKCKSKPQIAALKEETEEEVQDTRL

For data set [2], the target named is Cystic fibrosis transmembrane conductance regulator (Homo sapiens, UniProt P13569, G551D). Description: (§3) Potentiation of CFTR G551D mutant (unknown origin) expressed in HEK293 cells incubated for 10 mins in presence of forskolin measured for 2 mins by YFP halide assay. Type of data set: cell-based. In short, it runs like this: (§4)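 HEK293 cells transfected with the mutant CFTR (G551D, G178R, S549N or R117H) and YFP (H148Q/I152L/F47L), seeded directly after transfection, then 24 h at 37°C. Treated 10 min at room temperature with 10 µM forskolin plus potentiator. Fluorescence read for 2 min across addition of NaI buffer (375 mM NaI). Activity = 1-(F/F0).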
Chain of Cystic fibrosis transmembrane conductance regulator (Homo sapiens, UniProt P13569, G551D) (P13569 whole entry G551D): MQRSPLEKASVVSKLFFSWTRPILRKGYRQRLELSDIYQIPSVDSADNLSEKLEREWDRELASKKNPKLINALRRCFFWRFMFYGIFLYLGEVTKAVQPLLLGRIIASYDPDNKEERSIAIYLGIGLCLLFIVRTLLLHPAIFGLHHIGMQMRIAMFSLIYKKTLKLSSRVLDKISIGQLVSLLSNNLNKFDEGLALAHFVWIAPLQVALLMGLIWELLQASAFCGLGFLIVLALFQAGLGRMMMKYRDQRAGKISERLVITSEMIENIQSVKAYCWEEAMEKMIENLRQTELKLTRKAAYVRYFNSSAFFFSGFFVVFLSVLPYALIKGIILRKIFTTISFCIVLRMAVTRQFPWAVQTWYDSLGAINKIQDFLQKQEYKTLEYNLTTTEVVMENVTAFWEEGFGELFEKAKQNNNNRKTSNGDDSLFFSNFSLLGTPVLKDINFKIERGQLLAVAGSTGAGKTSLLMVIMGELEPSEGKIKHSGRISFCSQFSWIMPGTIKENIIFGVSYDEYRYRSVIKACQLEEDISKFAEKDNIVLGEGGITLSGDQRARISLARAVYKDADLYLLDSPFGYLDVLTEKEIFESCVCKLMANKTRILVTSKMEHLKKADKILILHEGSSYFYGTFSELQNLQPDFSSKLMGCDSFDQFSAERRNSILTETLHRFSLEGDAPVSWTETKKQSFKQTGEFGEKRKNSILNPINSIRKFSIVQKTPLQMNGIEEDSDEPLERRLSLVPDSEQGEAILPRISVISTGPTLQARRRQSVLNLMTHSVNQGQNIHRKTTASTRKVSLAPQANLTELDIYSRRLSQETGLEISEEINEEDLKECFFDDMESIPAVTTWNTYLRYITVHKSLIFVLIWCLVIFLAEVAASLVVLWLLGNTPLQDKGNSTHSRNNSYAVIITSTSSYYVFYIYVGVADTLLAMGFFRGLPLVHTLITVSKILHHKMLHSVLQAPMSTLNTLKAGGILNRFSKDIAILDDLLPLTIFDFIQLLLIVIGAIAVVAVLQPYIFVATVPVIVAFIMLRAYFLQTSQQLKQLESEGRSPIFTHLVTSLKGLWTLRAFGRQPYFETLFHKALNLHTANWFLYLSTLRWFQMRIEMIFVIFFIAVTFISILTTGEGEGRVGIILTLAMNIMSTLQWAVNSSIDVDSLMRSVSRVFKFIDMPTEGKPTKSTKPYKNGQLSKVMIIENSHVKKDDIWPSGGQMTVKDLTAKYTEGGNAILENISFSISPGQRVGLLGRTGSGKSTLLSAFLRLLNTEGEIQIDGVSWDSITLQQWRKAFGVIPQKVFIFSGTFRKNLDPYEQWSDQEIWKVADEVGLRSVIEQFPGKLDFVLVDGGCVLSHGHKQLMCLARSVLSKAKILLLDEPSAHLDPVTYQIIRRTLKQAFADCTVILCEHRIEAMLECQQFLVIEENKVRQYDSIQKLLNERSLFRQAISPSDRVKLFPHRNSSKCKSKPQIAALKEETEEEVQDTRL

The test system of data set [3] is Cystic fibrosis transmembrane conductance regulator (Homo sapiens), P13569 [G551D]. Described as §3. Type of data set: cell-based. Also on record: concentration or dose not given beside the values. In short, it runs like this: as §4
Chain of Cystic fibrosis transmembrane conductance regulator (Homo sapiens), P13569 [G551D] (P13569 whole entry G551D): as above
Data set [4] relates to Cystic fibrosis transmembrane conductance regulator (Homo sapiens), P13569 [F508del]. The data set is described as §1. The format is cell-based. Also on record: concentration or dose not given beside the values. The essentials: as §2
Chain of Cystic fibrosis transmembrane conductance regulator (Homo sapiens), P13569 [F508del] (P13569 as listed by the source): as the sequence (P13569 as listed by the source) above
The nature of data set [5]: Unbound intrinsic clearance in rat microsomes. Type of data set: ADME, Microsome. The essentials: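 Intrinsic clearance in liver microsomes or hepatocytes, corrected for non-specific binding using fraction unbound in microsomes (Fu,mic) or in hepatocyte incubations (Fu,inc).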
The species named for the next data set is Homo sapiens. Description: Selectivity ratio of EC50 for CFTR G551D mutant (unknown origin) to EC50 for CFTR F508del mutant (unknown origin).

Consider `CC1(C)Cc2c(sc(NC(=O)C3CCNC3=O)c2C(N)=O)C(C)(C)O1` (stereo not drawn), for which the pEC50 in data set [1] was 7.00.
On to `Cc1[nH]nc(C(=O)Nc2sc3c(c2C(N)=O)CC(C)(C)OC3(C)C)c1Cl`, for which the pEC50 is 6.70 in data set [2] and 7.96 in data set [1].
Regarding `CC1(C)Cc2c(sc(NC(=O)c3cc(C(F)(F)F)n[nH]3)c2C(N)=O)C(C)(C)O1`, the figures for the Activity in data set [3] and in data set [4] were 49% and 107%, respectively.
In the case of `CC1(C)Cc2c(sc(NC(=O)C3(O)CC3)c2C(N)=O)C(C)(C)O1`, in data set [1], the negative-log EC50 (pEC50) was 7.64.
With `CC1(C)Cc2c(sc(NC(=O)[C@@H](O)C(C)(C)C)c2C(N)=O)C(C)(C)O1`, the Activity in data set [3] is 50%; in data set [4] it was 95%. For the same compound, the negative logarithm of the EC50 (pEC50) in data set [2] is 6.38; in data set [1], 8.57.
Take `CC1(C)Cc2c(sc(NC(=O)C3(CO)CC3)c2C(N)=O)C(C)(C)O1`: the Activity in data set [3] came to 57%; in data set [4], 105%. Also, the pEC50 in data set [2] was 5.88; in data set [1], 7.82.
With `CC1(C)Cc2c(sc(NC(=O)c3cn[nH]c3)c2C(N)=O)C(C)(C)O1`, the negative-log EC50 (pEC50) in data set [1] is 6.90.
Turning to `NC(=O)c1c(NC(=O)c2ccccc2Cl)sc2c1CCCC2`, the Activity came out at 18% in data set [3] and 71% in data set [4]. In addition, the negative-log EC50 (pEC50) in data set [2] was below 5.00; in data set [1] it was 6.49. In data set [5], this compound registered a CL free of 1400 mL/min/kg.
Consider `CC1Cc2c(sc(NC(=O)c3ccccc3O)c2C(N)=O)C(C)O1` (stereo not drawn), for which the values for the Activity in data set [3] and in data set [4] were 36% and 98%, respectively. For the same compound, the pEC50 in data set [2] was 6.63; in data set [1] it was 8.40.
In the same order, the values of `CC(C)(C)c1cc(C(C)(C)C)c(NC(=O)c2c[nH]c3ccccc3c2=O)cc1O` [IVACAFTOR] are 50%, 100%, 5.89 and 6.90.
As to `CC1(C)Cc2c(sc(NC(=O)[C@H](O)C(C)(C)C)c2C(N)=O)C(C)(C)O1`, the Activity in data set [3] was 31%; in data set [4] it was 95%. In addition, in data set [1], the pEC50 is 6.90.
Consider `CC1(C)Cc2c(sc(NC(=O)c3ccccc3O)c2C(N)=O)CO1`, for which the Activity in data set [3] was 51%; in data set [4], 93%. Also, the pEC50 in data set [2] was 6.31; in data set [1], 7.89.
As to `CC1(C)Cc2c(sc(NC(=O)C(C)(C)CO)c2C(N)=O)C(C)(C)O1`, in data set [1], the pEC50 is 7.12.
For the compound `Cc1cc(C(=O)Nc2sc3c(c2C(N)=O)CC(C)(C)OC3(C)C)[nH]n1`, the Activity in data set [3] turned out to be 73%; in data set [4] it was 81%. Also, the pEC50 in data set [1] is 7.89.
Consider `CC1(C)Cc2c(sc(NC(=O)c3cc(C(F)(F)F)[nH]n3)c2C(N)=O)C(C)(C)O1`, for which the pEC50 in data set [2] was 6.89; in data set [1], 8.52.
`CC1(C)Cc2c(sc(NC(=O)C(C)(C)O)c2C(N)=O)C(C)(C)O1`: in data set [1], the pEC50 was 7.80.
With `CC1(C)Cc2c(sc(NC(=O)C3CNC(=O)C3)c2C(N)=O)C(C)(C)O1` (stereo not drawn), the pEC50 in data set [1] was below 5.00.
Regarding `CC(C)(C)CC(O)C(=O)Nc1sc2c(c1C(N)=O)CC(C)(C)OC2(C)C` (stereo not drawn), the Activity in data set [3] is 58%; in data set [4] it was 102%. Also, the Ratio EC50 in the data set filed under Homo sapiens stood at 2000. The pEC50 in data set [1] was 9.27.
`CC1(C)Cc2c(sc(NC(=O)Cc3ccn[nH]3)c2C(N)=O)C(C)(C)O1`: the pEC50 in data set [1] was 6.87.
On the same count and under the same terms, the same measure for `CC1(C)Cc2c(sc(NC(=O)c3ccccc3NS(C)(=O)=O)c2C(N)=O)C(C)(C)O1`: 6.83.
Turning to `Cc1cn[nH]c1C(=O)Nc1sc2c(c1C(N)=O)CC(C)(C)OC2(C)C`, the Activity in data set [3] worked out at 83%; in data set [4], 96%. Moreover, the figures for the negative-log EC50 (pEC50) in data set [2] and in data set [1] were 6.91 and 8.70, respectively.
For `Cc1ccc(C(=O)Nc2sc3c(c2C(N)=O)CCNC3)s1`, the Activity in data set [4] was 3%.
In the case of `CC1(C)Cc2c(sc(NC(=O)c3ccccc3O)c2C(N)=O)C(C)(C)O1`, the results for the Activity in data set [3] and in data set [4] were 52% and 111%, respectively. Moreover, the pEC50 in data set [1] is 8.40.
Consider `Cc1n[nH]c(C(=O)Nc2sc3c(c2C(N)=O)CC(C)(C)OC3(C)C)c1Cl`, for which the Activity in data set [3] came to 68%; in data set [4], 92%.
In the case of `CC1(C)Cc2c(sc(NC(=O)c3cccnc3O)c2C(N)=O)C(C)(C)O1`, in data set [1], the negative-log EC50 (pEC50) was 6.72.
Consider `Cc1ccc(C(=O)Nc2sc3c(c2C(N)=O)CCOC3)s1`, for which the Activity in data set [4] was 74%. For the same compound, the pEC50 in data set [1] was 6.11.
`CC1(C)Cc2c(sc(NC(=O)c3nnc[nH]3)c2C(N)=O)C(C)(C)O1`: the pEC50 in data set [1] is 6.33.
As for `Cc1ccc(C(=O)Nc2sc3c(c2C(N)=O)CCCC3)s1`, in data set [4], the Activity came out at 72%. Also, the negative logarithm of the EC50 (pEC50) in data set [1] was 6.19.
Consider `CC1(C)Cc2c(sc(NC(=O)c3[nH]ncc3Cl)c2C(N)=O)C(C)(C)O1`, for which the values for the Activity in data set [3] and in data set [4] were 77% and 96%, respectively. Further, in data set [1], the negative-log EC50 (pEC50) was 8.70.
